Assay results: ChEMBL document CHEMBL4130382, “Novel unsaturated glycyrrhetic acids derivatives: Design, synthesis and anti-inflammatory activity” (Eur J Med Chem, 2017)
The source made the active and inactive calls. No cut-off for these calls is given here.

Tests used:
[1] = Cytotoxicity against mouse RAW264.7 cells assessed as cell viability at 20 uM after 24 hrs by MTT assay (reference value: 100%); format: cell-based; conditions: read-out: Activity
Procedure, shortened: (§1)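 RAW264.7 cells seeded at 6×10^3 cells/well and cultured 24 h. Compounds diluted in DMEM for 24 h exposure. MTT 0.5 mg/mL added for 4 h, formazan dissolved in DMSO, OD read at 570 nm. Viability given as % of medium-only blank. Three independent experiments.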

[2] = Cytotoxicity against mouse RAW264.7 cells assessed as cell viability at 40 uM after 24 hrs by MTT assay (reference value: 100%); format: cell-based; conditions: read-out: Activity; procedure, shortened: as §1
RAW264.7 [3] = assay: Antiinflammatory activity in mouse RAW264.7 cells assessed as inhibition of LPS-induced NO production by measuring nitrite level at 20 uM pretreated for 2 hrs followed by LPS challenge measured after 24 hrs by Griess assay; format: functional, cell-based
Procedure, shortened: (§2)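 RAW264.7 cells grown in DMEM with 10% FBS plus penicillin/streptomycin at 37 °C and 5% CO2. Seeded at 1×10^5 cells/well and cultured 20 h. Pretreated 2 h with compounds in serum-free medium, then LPS 1 µg/mL for 24 h. Nitrite read with Griess reagent at 540 nm. Inhibition = (LPS-only − treated)/(LPS-only − medium blank) × 100%. Mean ± SD, n = 3.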

RAW264.7 [4] = assay: Antiinflammatory activity in mouse RAW264.7 cells assessed as inhibition of LPS-induced NO production by measuring nitrite level at 40 uM pretreated for 2 hrs followed by LPS challenge measured after 24 hrs by Griess assay relative to control; format: functional; procedure, shortened: as §2
RAW264.7 [5] = assay: Antiinflammatory activity in mouse RAW264.7 cells assessed as inhibition of LPS-stimulated COX-2 production preincubated with compound followed by LPS stimulation measured after 24 hrs by Western blot; format: functional, cell-based
Procedure, shortened: (§3)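 Cells at 2×10^6/well cultured 24 h. Medium replaced with fresh medium containing 10–40 µM compound, or Bay 11-7082 20 µM as NF-κB inhibitor control, plus LPS 1 µg/mL for 24 h. Lysates in IP buffer with 1 mM PMSF; protein by BCA. Equal protein run on 12.5% SDS-PAGE, PVDF, ECL detection for iNOS and COX-2. Mean ± SD, n = 3.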

RAW264.7 [6] = assay: Inhibition of LPS-induced ERK phosphorylation in mouse RAW264.7 cells at 40 uM preincubated with compound followed by LPS stimulation measured after 30 mins by Western blot; format: cell-based
Procedure, shortened: (§4)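 Cells at 2×10^6/well cultured 24 h, then given 10–40 µM compound with LPS 1 µg/mL for 30 min; Bay 11-7082 20 µM as control. Lysates in IP buffer with PMSF; equal protein on 12.5% SDS-PAGE, PVDF. Blocked in 5% milk/TBST, primary antibodies to phospho and total JNK, ERK1/2, p38, IκB and p65 at 1:1000 overnight at 4 °C, ECL detection. Mean ± SD, n = 3.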

RAW264.7 [7] = assay: Antiinflammatory activity in mouse RAW264.7 cells assessed as inhibition of LPS-stimulated COX-2 production at 40 uM preincubated with compound followed by LPS stimulation measured after 24 hrs by Western blot relative to control; format: functional; procedure, shortened: as §3
RAW264.7 [8] = assay: Inhibition of LPS-induced JNK phosphorylation in mouse RAW264.7 cells at 10 to 40 uM preincubated with compound followed by LPS stimulation measured after 30 mins by Western blot; format: cell-based; procedure, shortened: as §4
RAW264.7 [9] = assay: Antiinflammatory activity in mouse RAW264.7 cells assessed as inhibition of LPS-stimulated TNF-alpha production preincubated for 2 hrs followed by LPS stimulaton measured after 24 hrs by ELISA; format: functional, cell-based
Procedure, shortened: (§5)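 Cells at 7×10^4/well cultured 24 h, then pretreated 2 h with 10–40 µM compound. LPS 1 µg/mL added for 24 h. IL-6 and TNF-α measured in supernatant by mouse ELISA kits.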

[10] = target: Transcription factor p65 (Mus musculus) (UniProt Q04207); assay: Inhibition of LPS-induced NFkappaB p65 phosphorylation in mouse RAW264.7 cells preincubated with compound followed by LPS stimulation measured after 30 mins by Western blot; format: cell-based; procedure, shortened: as §4
Transcription factor p65 (Mus musculus), sequence (Q04207 whole entry): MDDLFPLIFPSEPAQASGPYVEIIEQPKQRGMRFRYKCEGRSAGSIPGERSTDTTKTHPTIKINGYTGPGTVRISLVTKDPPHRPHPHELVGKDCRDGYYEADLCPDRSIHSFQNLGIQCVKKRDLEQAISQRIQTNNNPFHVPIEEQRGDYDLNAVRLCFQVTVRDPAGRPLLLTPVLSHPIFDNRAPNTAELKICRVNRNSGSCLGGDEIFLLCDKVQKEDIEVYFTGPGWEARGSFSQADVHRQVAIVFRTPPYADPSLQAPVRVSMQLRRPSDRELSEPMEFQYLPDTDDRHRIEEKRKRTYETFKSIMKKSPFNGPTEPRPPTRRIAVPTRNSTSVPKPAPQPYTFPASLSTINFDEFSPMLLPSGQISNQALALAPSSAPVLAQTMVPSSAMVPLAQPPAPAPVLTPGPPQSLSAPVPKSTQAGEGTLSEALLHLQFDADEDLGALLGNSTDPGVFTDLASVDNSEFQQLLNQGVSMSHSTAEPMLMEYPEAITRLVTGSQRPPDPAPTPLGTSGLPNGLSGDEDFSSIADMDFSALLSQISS

RAW264.7 [11] = assay: Antiinflammatory activity in mouse RAW264.7 cells assessed as inhibition of LPS-stimulated iNOS production preincubated with compound followed by LPS stimulation measured after 24 hrs by Western blot; format: functional, cell-based; procedure, shortened: as §3
[12] = target: Transcription factor p65 (Mus musculus) (UniProt Q04207); assay: Inhibition of LPS-induced NFkappaB p65 nuclear translocation in mouse RAW264.7 cells at 20 to 40 uM preincubated for 1 hr followed by LPS stimulation measured after 3 hrs by DAPI staining-based immunofluorescence assay; format: cell-based
Procedure, shortened: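 Cells at 7×10^4/well cultured 24 h, pretreated with 20 or 40 µM compound, then LPS 1 µg/mL for 3 h. Fixed in 4% formaldehyde, permeabilized with 0.3% Triton X-100, blocked with 5% BSA. Stained overnight with anti-p65, then Alexa Fluor 488 anti-rabbit; nuclei counterstained with DAPI and imaged.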

RAW264.7 [13] = assay: Antiinflammatory activity in mouse RAW264.7 cells assessed as inhibition of LPS-stimulated IL-6 production preincubated for 2 hrs followed by LPS stimulaton measured after 24 hrs by ELISA; format: functional, cell-based; procedure, shortened: as §5
[14] = target: MAP kinase p38 (Mus musculus) (UniProt P47811+O08911+Q9WUI1+Q9Z1B7); assay: Inhibition of LPS-induced p38 MAPK phosphorylation in mouse RAW264.7 cells at 10 to 40 uM preincubated with compound followed by LPS stimulation measured after 30 mins by Western blot; format: cell-based; procedure, shortened: as §4
RAW264.7 [15] = assay: Antiinflammatory activity in mouse RAW264.7 cells assessed as inhibition of LPS-stimulated iNOS production at 40 uM preincubated with compound followed by LPS stimulation measured after 24 hrs by Western blot relative to control; format: functional; procedure, shortened: as §3

Row | Compound | viability at 24 h, 20 µM [1] [%] | viability at 24 h, 40 µM [2] [%] | inhibition (RAW264.7 [3]) | inhibition (RAW264.7 [4]) | also measured
1 | CCOC(=O)/C=C/[C@@]1(C)CC[C@]2(C)CC[C@]3(C)C(=CC(=O)[C@@H]4[C@@]5(C)CC[C@H](OC(C)=O)C(C)(C)[C@@H]5CC[C@]43C)[C@@H]2C1 | 94.3 |  |  |  | 
2 | CC1(C)[C@@H](O)CC[C@]2(C)[C@H]3C(=O)C=C4[C@@H]5C[C@@](C)(/C=C/C(=O)NCCCN6CCOCC6)CC[C@]5(C)CC[C@@]4(C)[C@]3(C)CC[C@@H]12 |  | 99.8 | Active | Active | 
3 | Cc1cccc(NC(=O)/C=C/[C@@]2(C)CC[C@]3(C)CC[C@]4(C)C(=CC(=O)[C@@H]5[C@@]6(C)CC[C@H](O)C(C)(C)[C@@H]6CC[C@]54C)[C@@H]3C2)c1 |  | 99.3 | inactive | inactive | 
4 | CC(O)CNC(=O)/C=C/[C@@]1(C)CC[C@]2(C)CC[C@]3(C)C(=CC(=O)[C@@H]4[C@@]5(C)CC[C@H](O)C(C)(C)[C@@H]5CC[C@]43C)[C@@H]2C1 (stereo not given in full) | 91.4 |  | Active | Active | 
5 | CN1CCN(C(=O)/C=C/[C@@]2(C)CC[C@]3(C)CC[C@]4(C)C(=CC(=O)[C@@H]5[C@@]6(C)CC[C@H](O)C(C)(C)[C@@H]6CC[C@]54C)[C@@H]3C2)CC1 |  | 96.6 |  |  | inhibition (RAW264.7 [5]): Dose-dependent effect; inhibition (RAW264.7 [6]): Active; inhibition at 40 µM (RAW264.7 [7]): 55.6%; inhibition (RAW264.7 [8]): inactive; inhibition (RAW264.7 [9]): Dose-dependent effect; inhibition at 40 µM (RAW264.7 [4]): > 70%; inhibition [10]: Dose-dependent effect; inhibition (RAW264.7 [11]): Dose-dependent effect; inhibition [12]: Active; IC50 (RAW264.7 [13]): 13.3 µM; inhibition (RAW264.7 [13]): Dose-dependent effect; inhibition [14]: inactive; inhibition at 40 µM (RAW264.7 [15]): 76.9%
6 | CC1(C)[C@@H](O)CC[C@]2(C)[C@H]3C(=O)C=C4[C@@H]5C[C@@](C)(C(=O)O)CC[C@]5(C)CC[C@@]4(C)[C@]3(C)CC[C@@H]12 [ENOXOLONE] |  | 102 | Active | Active | 
7 | CCN1CCN(C(=O)/C=C/[C@@]2(C)CC[C@]3(C)CC[C@]4(C)C(=CC(=O)[C@@H]5[C@@]6(C)CC[C@H](O)C(C)(C)[C@@H]6CC[C@]54C)[C@@H]3C2)CC1 |  | 98.4 |  |  | inhibition (RAW264.7 [9]): Dose-dependent effect; inhibition at 40 µM (RAW264.7 [4]): > 70%; IC50 (RAW264.7 [13]): 15.5 µM; inhibition (RAW264.7 [13]): Dose-dependent effect
8 | CC(C)N(C(=O)/C=C/[C@@]1(C)CC[C@]2(C)CC[C@]3(C)C(=CC(=O)[C@@H]4[C@@]5(C)CC[C@H](O)C(C)(C)[C@@H]5CC[C@]43C)[C@@H]2C1)C(C)C | 95.8 |  | Active |  | 
9 | CC1(C)[C@@H](O)CC[C@]2(C)[C@H]3C(=O)C=C4[C@@H]5C[C@@](C)(/C=C/C(=O)NNC(N)=O)CC[C@]5(C)CC[C@@]4(C)[C@]3(C)CC[C@@H]12 | 96.7 |  |  |  | 
10 | CC1(C)[C@@H](O)CC[C@]2(C)[C@H]3C(=O)C=C4[C@@H]5C[C@@](C)(/C=C/C(=O)O)CC[C@]5(C)CC[C@@]4(C)[C@]3(C)CC[C@@H]12 |  | 99.2 | Active | Active | 
11 | CNC(=O)/C=C/[C@@]1(C)CC[C@]2(C)CC[C@]3(C)C(=CC(=O)[C@@H]4[C@@]5(C)CC[C@H](O)C(C)(C)[C@@H]5CC[C@]43C)[C@@H]2C1 |  | 100 | Active | Active | 
12 | CC(=O)O[C@H]1CC[C@]2(C)[C@H]3C(=O)C=C4[C@@H]5C[C@@](C)(/C=C/C(=O)OCc6ccccc6)CC[C@]5(C)CC[C@@]4(C)[C@]3(C)CC[C@H]2C1(C)C | 96.9 |  | inactive | inactive | 
13 | CC1(C)[C@@H](O)CC[C@]2(C)[C@H]3C(=O)C=C4[C@@H]5C[C@@](C)(/C=C/C(=O)N6CCOCC6)CC[C@]5(C)CC[C@@]4(C)[C@]3(C)CC[C@@H]12 |  | 97.5 | inactive | inactive | 
14 | CC1(C)[C@@H](O)CC[C@]2(C)[C@H]3C(=O)C=C4[C@@H]5C[C@@](C)(/C=C/C(=O)NCCc6ccccc6)CC[C@]5(C)CC[C@@]4(C)[C@]3(C)CC[C@@H]12 | 93 |  | inactive | inactive | 
15 | CC1(C)[C@@H](O)CC[C@]2(C)[C@H]3C(=O)C=C4[C@@H]5C[C@@](C)(/C=C/C(=O)NCCCCl)CC[C@]5(C)CC[C@@]4(C)[C@]3(C)CC[C@@H]12 |  | 95 |  |  | 
16 | CCNC(=O)/C=C/[C@@]1(C)CC[C@]2(C)CC[C@]3(C)C(=CC(=O)[C@@H]4[C@@]5(C)CC[C@H](O)C(C)(C)[C@@H]5CC[C@]43C)[C@@H]2C1 |  | 92 | Active | Active | 
17 | CN(C)C(=O)/C=C/[C@@]1(C)CC[C@]2(C)CC[C@]3(C)C(=CC(=O)[C@@H]4[C@@]5(C)CC[C@H](O)C(C)(C)[C@@H]5CC[C@]43C)[C@@H]2C1 |  | 99.5 | Active | Active | 
18 | CC(C)NC(=O)/C=C/[C@@]1(C)CC[C@]2(C)CC[C@]3(C)C(=CC(=O)[C@@H]4[C@@]5(C)CC[C@H](O)C(C)(C)[C@@H]5CC[C@]43C)[C@@H]2C1 |  | 97.6 | Active |  | 
19 | CC1(C)[C@@H](O)CC[C@]2(C)[C@H]3C(=O)C=C4[C@@H]5C[C@@](C)(/C=C/C(=O)NNc6ccccc6)CC[C@]5(C)CC[C@@]4(C)[C@]3(C)CC[C@@H]12 | 94.8 |  | inactive | inactive | 
20 | CC1(C)[C@@H](O)CC[C@]2(C)[C@H]3C(=O)C=C4[C@@H]5C[C@@](C)(/C=C/C(=O)NCCO)CC[C@]5(C)CC[C@@]4(C)[C@]3(C)CC[C@@H]12 | 93.6 |  | Active | Active | 
